Reference: ChEMBL document CHEMBL1148314, “4-(omega-(alkyloxy)alkyl)-1H-imidazole derivatives as histamine H(3) receptor antagonists/agonists” (J Med Chem, 2004)

Key:
[1] = molecular target: T1, Histamine H3 receptor (Rattus norvegicus, UniProt Q9QYN8); assay: In vitro […] against rat histamine H3 receptor
Procedure, shortened: (§1)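 Rat cerebral cortex synaptosomes preloaded 30 min at 37 °C with L-[3H]histidine 0.4 μM in modified Krebs–Ringer, washed, then depolarized 2 min with 2 or 30 mM K+. Drugs and 1 μM histamine added 5 min before the stimulus. [3H]histamine measured by scintillation after purification; Ki by Cheng–Prusoff, mean ± SEM of at least three experiments.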

[2] = test system: Mus musculus; assay: Potency after oral administration in vivo in mice; format: functional
[3] = molecular target: T1, Histamine H3 receptor; assay: Functional Histamine H3 receptor antagonistic activity in vitro assay on synaptosomes of rat cerebral cortex; format: subcellular, Brain; procedure, shortened: as §1
[4] = molecular target: Histamine H3 receptor (Cavia porcellus, UniProt Q9JI35); assay: Functional Histamine H3 receptor antagonistic activity in vitro assay on guinea pig ileum; format: tissue-based; conditions: read-out: pA2 (converted)
Sequence of Histamine H3 receptor (Cavia porcellus, UniProt Q9JI35) (Q9JI35 whole entry): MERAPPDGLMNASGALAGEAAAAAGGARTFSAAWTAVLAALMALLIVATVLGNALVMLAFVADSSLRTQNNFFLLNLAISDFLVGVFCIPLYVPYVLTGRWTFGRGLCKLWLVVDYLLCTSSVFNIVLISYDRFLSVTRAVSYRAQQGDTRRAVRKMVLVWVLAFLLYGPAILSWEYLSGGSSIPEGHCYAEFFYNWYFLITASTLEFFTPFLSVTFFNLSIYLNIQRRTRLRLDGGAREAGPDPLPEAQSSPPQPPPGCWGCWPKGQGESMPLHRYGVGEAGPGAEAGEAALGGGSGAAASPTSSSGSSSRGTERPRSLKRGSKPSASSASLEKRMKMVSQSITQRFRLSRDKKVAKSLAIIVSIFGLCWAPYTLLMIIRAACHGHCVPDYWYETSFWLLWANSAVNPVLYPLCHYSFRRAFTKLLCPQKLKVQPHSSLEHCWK
Procedure, shortened: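 Guinea-pig ileal longitudinal muscle–myenteric plexus strips at about 7.5 mN in Krebs–Henseleit, 37 °C, 95% O2/5% CO2, mepyramine 1 μM present. Field stimulated at 15 V, 0.5 ms, 0.1 Hz. Cumulative (R)-α-methylhistamine curves (1–1000 nM) recorded before and after antagonist; rightward shift corrected by the shift in daily controls.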

[5] = molecular target: Histamine H2 receptor (Cavia porcellus, UniProt P47747); assay: Functional H2 receptor antagonistic activity in vitro assay on the isolated spontaneously beating guinea-pig right atrium; format: tissue-based, Cardiac atrium; conditions: read-out: pA2 (converted)
Sequence of Histamine H2 receptor (P47747 whole entry): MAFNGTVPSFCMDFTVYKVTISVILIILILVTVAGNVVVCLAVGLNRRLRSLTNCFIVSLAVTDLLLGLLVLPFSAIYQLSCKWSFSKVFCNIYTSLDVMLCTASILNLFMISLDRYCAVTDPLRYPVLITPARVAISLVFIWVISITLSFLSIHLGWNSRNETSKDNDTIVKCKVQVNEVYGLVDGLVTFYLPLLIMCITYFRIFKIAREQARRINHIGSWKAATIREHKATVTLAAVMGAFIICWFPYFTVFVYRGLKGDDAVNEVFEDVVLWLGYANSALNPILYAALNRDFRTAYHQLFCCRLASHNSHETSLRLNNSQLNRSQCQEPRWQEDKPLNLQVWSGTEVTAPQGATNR
Procedure, shortened: (§2)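 Isolated guinea-pig tissues, spontaneously beating right atrium for H2 and ileum for H1, tested by standard methods. At least triplicate; values are means.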

[6] = molecular target: Histamine H1 receptor (Cavia porcellus, UniProt P31389); assay: Functional Histamine H1 receptor antagonistic activity in vitro assay on guinea pig ileum; format: tissue-based; conditions: read-out: pA2 (converted); procedure, shortened: as §2
Sequence of Histamine H1 receptor (P31389 whole entry): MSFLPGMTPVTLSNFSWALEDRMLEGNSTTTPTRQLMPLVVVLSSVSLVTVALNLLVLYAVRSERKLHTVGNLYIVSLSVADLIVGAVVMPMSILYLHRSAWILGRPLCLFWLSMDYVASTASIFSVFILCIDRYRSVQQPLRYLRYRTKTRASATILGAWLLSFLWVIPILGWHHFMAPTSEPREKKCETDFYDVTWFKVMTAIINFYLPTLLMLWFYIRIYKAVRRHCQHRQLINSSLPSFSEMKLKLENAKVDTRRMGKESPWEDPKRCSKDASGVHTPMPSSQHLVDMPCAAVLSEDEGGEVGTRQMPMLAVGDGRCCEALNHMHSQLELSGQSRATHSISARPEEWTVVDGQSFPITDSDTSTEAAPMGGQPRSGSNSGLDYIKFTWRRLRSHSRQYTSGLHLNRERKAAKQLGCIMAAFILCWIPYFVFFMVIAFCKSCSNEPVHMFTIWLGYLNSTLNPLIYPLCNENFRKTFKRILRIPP

[7] = molecular target: T2, Histamine H3 receptor (Homo sapiens, UniProt Q9Y5N1); assay: (§3) Effect on specific [35S]GTP-gamma-S, Binding to HEK293 cell membranes expressing the human Histamine H3 receptor; format: functional
T2 sequence (Q9Y5N1 whole entry): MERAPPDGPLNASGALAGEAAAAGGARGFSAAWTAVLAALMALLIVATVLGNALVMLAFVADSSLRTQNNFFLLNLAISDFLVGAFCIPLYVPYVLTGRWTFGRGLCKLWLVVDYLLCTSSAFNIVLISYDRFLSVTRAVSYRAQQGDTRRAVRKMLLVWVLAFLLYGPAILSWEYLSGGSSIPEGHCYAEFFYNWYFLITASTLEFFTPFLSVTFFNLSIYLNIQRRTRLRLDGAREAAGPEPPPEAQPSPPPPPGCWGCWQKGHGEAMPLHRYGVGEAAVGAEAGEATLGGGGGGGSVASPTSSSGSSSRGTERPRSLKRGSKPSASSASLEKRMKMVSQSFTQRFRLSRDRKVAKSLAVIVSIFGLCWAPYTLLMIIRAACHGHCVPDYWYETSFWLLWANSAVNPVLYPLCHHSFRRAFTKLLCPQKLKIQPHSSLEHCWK
Procedure, shortened: (§4)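 HEK293 cells stably transfected with human H3 receptor (selected with 2 mg/mL G418, maintained in 1 mg/mL). Membranes prepared in Tris/HCl 50 mM pH 7.5; 10–20 μg protein incubated 60 min at 20 °C with 0.1 nM [35S]GTPγS ± drug in Tris 50 mM, NaCl 100 mM, MgCl2 10 mM, GDP 10 μM.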

[8] = molecular target: T2, Histamine H3 receptor; assay: as §3; format: functional; procedure, shortened: as §4; remark: listed apart in the source

T1 sequence (Q9QYN8 whole entry): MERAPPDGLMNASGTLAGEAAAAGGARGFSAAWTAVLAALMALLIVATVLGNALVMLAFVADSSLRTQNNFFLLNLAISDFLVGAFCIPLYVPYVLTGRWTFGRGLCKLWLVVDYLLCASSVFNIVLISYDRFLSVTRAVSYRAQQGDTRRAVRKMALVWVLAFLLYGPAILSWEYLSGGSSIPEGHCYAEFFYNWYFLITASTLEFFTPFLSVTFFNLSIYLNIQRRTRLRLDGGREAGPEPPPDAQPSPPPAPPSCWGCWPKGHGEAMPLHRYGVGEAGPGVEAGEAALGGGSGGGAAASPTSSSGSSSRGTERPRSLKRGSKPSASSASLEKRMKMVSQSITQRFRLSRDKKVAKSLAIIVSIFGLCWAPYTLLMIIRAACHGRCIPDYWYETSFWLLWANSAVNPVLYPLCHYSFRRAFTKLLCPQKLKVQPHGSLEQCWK

| SMILES | Ki [1] | ED50 [2] | Ki [3] | Kb [4] | Kb [5] | Kb [6] | Intrinsic activity [7] | EC50 [8] |
| --- | --- | --- | --- | --- | --- | --- | --- | --- |
| O=C(COCCCc1c[nH]cn1)c1cccc([N+](=O)[O-])c1 | > 500 nM |  |  |  |  |  |  |  |
| C=CCCCOCCCc1c[nH]cn1.O=C(O)C(=O)O | 27 nM | ≥ 10 mg/kg |  |  |  |  |  |  |
| O=C(CCCOCCCc1c[nH]cn1)c1ccc(F)cc1.O=C(O)C(=O)O | 14 nM | 0.28 mg/kg |  |  |  |  |  |  |
| C#CCCCOCCCc1c[nH]cn1 | 38 nM |  | 39.8 nM | 316 nM |  |  |  |  |
| CCCOCCCc1c[nH]cn1.O=C(O)C(=O)O | 230 nM | 1.8 mg/kg | 251 nM |  | > 31600 nM | > 31600 nM |  |  |
| N#CCCOCCCc1c[nH]cn1.O=C(O)C(=O)O | 674 nM | 3.2 mg/kg |  |  |  |  |  |  |
| CCCCOCCCc1c[nH]cn1.O=C(O)/C=C\C(=O)O | 56 nM | > 10 mg/kg |  |  |  |  | 0.39 | 311 nM |
| c1nc(COCC2CCCCC2)c[nH]1 | > 500 nM |  | > 1000 nM |  |  |  |  |  |
| COCCCc1c[nH]cn1.O=C(O)C(=O)O | 290 nM | ~10 mg/kg | 316 nM |  | > 31600 nM | > 100000 nM |  |  |
| O=C(COCCCc1c[nH]cn1)c1ccccc1.O=C(O)/C=C\C(=O)O | > 500 nM | > 10 mg/kg |  |  |  |  |  |  |
| CCOCCCc1c[nH]cn1.O=C(O)C(=O)O |  | 0.26 mg/kg |  |  | > 31600 nM | > 100000 nM |  |  |
| O=C(O)/C=C\C(=O)O.c1nc(CCCOCCCC2CCCCC2)c[nH]1 |  | 1 mg/kg | 20 nM |  | 50100 nM | 7940 nM |  |  |
| O=C(O)/C=C\C(=O)O.c1nc(CCCOCCCC2CCCC2)c[nH]1 | 7 nM | 0.28 mg/kg | 6.31 nM | 15.8 nM | 5010 nM | 20000 nM |  |  |
| CCCCCCCCOCCCc1c[nH]cn1.O=C(O)/C=C\C(=O)O |  | > 10 mg/kg |  | 100 nM | 2510 nM | 15800 nM |  |  |
| CC(C)(C)OCCCc1c[nH]cn1.O=C(O)/C=C\C(=O)O | 120 nM | 1.3 mg/kg | 126 nM |  | > 31600 nM | > 100000 nM |  |  |
| CCCCCOCCCc1c[nH]cn1.O=C(O)/C=C\C(=O)O | 33 nM | > 30 mg/kg | 31.6 nM | 63.1 nM | > 31600 nM | 20000 nM | 0.47 | 97 nM |

| SMILES | Ki [1] | ED50 [2] | Ki [3] | Kb [4] | Kb [5] | Kb [6] | Intrinsic activity [7] | EC50 [8] |
| --- | --- | --- | --- | --- | --- | --- | --- | --- |
| C#CCOCCCc1c[nH]cn1.O=C(O)C(=O)O | 190 nM | 0.57 mg/kg | 200 nM |  | > 31600 nM | > 316000 nM | 0.73 | 135 nM |
| c1ccc(CC(COCCCc2c[nH]cn2)c2ccccc2)cc1 (stereo not given) | 184 nM |  |  |  |  |  |  |  |
| c1ccc(C(OCCCc2cnc[nH]2)(c2ccccc2)c2ccccc2)cc1 | > 500 nM | > 10 mg/kg |  |  |  |  |  |  |
| c1nc(CCCOCC2CC2)c[nH]1 | 167 nM |  |  |  |  |  |  |  |
| O=C(O)/C=C\C(=O)O.c1nc(COCCC2CCCCC2)c[nH]1 | > 500 nM | > 10 mg/kg |  |  |  |  |  |  |
| COCCOCCCc1c[nH]cn1 | ~400 nM |  |  |  |  |  |  |  |
| c1nc(CCCOCCC2CCCCC2)c[nH]1 | 11 nM |  | 10 nM |  |  |  |  |  |
| CCCCCCOCCCc1c[nH]cn1.O=C(O)/C=C\C(=O)O | 14 nM | > 30 mg/kg | 12.6 nM | 39.8 nM | 10000 nM | 7940 nM | 0.49 | 40 nM |
| CCCCCCCOCCCc1c[nH]cn1 |  |  | 15.8 nM | 15.8 nM | 2000 nM | > 100000 nM |  |  |
| C=CCOCCCc1c[nH]cn1.O=C(O)C(=O)O | 200 nM | 0.33 mg/kg | 200 nM |  | > 31600 nM | > 316000 nM | 0.63 | 336 nM |
| CC(=O)CCOCCCc1c[nH]cn1 | 143 nM |  |  |  |  |  |  |  |
| c1nc(COCCCC2CCCCC2)c[nH]1 | ≥ 500 nM |  |  |  |  |  |  |  |
| c1nc(COCC2CC3CCC2C3)c[nH]1 (stereo not given) | ~500 nM |  |  |  |  |  |  |  |
| CC(C)(C)OCCc1c[nH]cn1.O=C(O)C(=O)O | > 500 nM | > 10 mg/kg |  |  |  |  |  |  |
| S=C(NC1CCCCC1)N1CCC(c2cnc[nH]2)CC1 [THIOPERAMIDE] |  | 1 mg/kg |  |  |  |  |  |  |
| O=C(c1ccc(OCCCc2c[nH]cn2)cc1)C1CC1 [CIPROXIFAN] |  | 0.14 mg/kg |  |  |  |  |  |  |
